Hck-Nef inh – inhibitors of Nef-activated human Hck kinase, primary screen, biochemical, Z-Lyte FRET, 384-well, Hck-YEEI | Tyrosine-protein kinase HCK (Homo sapiens), P08631 | Recombinant Hck-YEEI plus Nef, Z-Lyte FRET kinase assay | inhibition, % at 20 µM | hit rate 0.68% among 220,000 | AID 463187, 2010;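 active means Hck-Nef kinase inhibition above about 50%, limit read from the data; inactive means inhibition below that limit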
RanGTP-Impb inh – inhibitors of RanGTP-importin-beta interaction, primary screen, biochemical, FRET, CFP-Ran, YFP-importin-beta, homogeneous; cell-free CFP-Ran/YFP-importin-beta FRET ratio; inhibition, % (test concentration not listed); hit rate 1.1% among 300,000; AID 2216, 2009;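 active means more than half of the replicate wells show a fall in the fluorescence ratio signal beyond about 16%, limit read from the data, passing the limit was not always enough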
Runt-SMMHC FRET – inhibitors of RUNX1 Runt–CBFb-SMMHC binding, primary screen, biochemical, FRET, Cerulean-Runt, Venus-CBFb-SMMHC, uHTS; hit rate 0.74% among 220,000; inhibition, % at 20 µM; AID 1434, 2008; Cerulean-Runt/Venus-CBFb-SMMHC FRET ratio 530/480, 1 h;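 active means mean inhibition across duplicate retests at 20 µM reaching about 50%, limit read from the data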;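 further: inhibitors lower the FRET ratio by blocking Runt binding to CBFb-SMMHC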
Target sequence (Q01196 whole entry, looked up): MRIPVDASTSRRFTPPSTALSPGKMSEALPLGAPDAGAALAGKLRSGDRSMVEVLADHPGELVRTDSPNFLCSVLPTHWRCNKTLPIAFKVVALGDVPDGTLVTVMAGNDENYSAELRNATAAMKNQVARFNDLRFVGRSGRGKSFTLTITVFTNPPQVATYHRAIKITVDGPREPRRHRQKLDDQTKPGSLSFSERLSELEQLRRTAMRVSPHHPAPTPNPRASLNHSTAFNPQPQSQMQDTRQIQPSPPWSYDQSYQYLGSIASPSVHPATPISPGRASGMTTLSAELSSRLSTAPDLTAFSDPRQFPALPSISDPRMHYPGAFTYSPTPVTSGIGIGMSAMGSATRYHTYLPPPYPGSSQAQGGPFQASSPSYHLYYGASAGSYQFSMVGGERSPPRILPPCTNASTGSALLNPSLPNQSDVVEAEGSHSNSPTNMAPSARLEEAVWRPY
Target sequence (Q13951 whole entry, looked up): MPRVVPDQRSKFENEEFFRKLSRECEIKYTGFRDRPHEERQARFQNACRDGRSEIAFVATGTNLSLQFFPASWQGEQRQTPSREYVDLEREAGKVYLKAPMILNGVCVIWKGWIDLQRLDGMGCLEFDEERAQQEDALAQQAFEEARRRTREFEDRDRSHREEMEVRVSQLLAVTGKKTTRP
Runt-CBFb FRET – inhibitors of RUNX1 Runt–CBFb binding, primary screen, biochemical, FRET, Cerulean-Runt, Venus-CBFb, uHTS. Runt-related transcription factor 1 (Homo sapiens) + Core-binding factor subunit beta …. Cerulean-Runt/Venus-CBFb FRET ratio 530/480, 1 h. inhibition, % at 20 µM. hit rate 0.46% among 220,000. AID 1496, 2009;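 active means inhibition over about 50% at 20 µM in the single-dose screen, limit read from the data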
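Reagent – Venus-CBFb binding partner, 100 nM · Assay system – Cerulean-tagged RUNX1 Runt domain (FRET donor) fusion protein · Input – 100 nM per protein · Incubation – two 1 h room-temperature incubations shielded from light · Measured by – FRET fluorescence · Medium – Tris buffer pH 7.5 with salts and BSA · Benchmarks – unlabeled CBFb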
YIC counter – YIC intramolecular FRET probe signal interference, dose response, counter-screen for RanGTP-importin-beta inhibitor project, biochemical, fluorescence FRET. shares compounds with RanGTP-Impb inh. Purified YIC probe, intramolecular FRET ratio YFP/CFP. IC50, µM. hit rate 40% among 1,000;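 active means fitted half-maximal inhibitory concentration no more than tenfold above the top dose tested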
Hck-Nef confirm – retest of Hck:Nef kinase inhibitor hits, confirmation, biochemical, Z-Lyte FRET, 384-well, p-Tyr peptide counterscreen. hit rate 28% among 1,300. Recombinant Hck-YEEI:Nef, Z-Lyte FRET kinase assay. shares compounds with Hck-Nef inh. AID 463188, 2010. calls only at 10 µM;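 active means average inhibition of at least 50%, with Z-scores no higher than 3 in both the phospho-tyrosine peptide and fluorescence counterscreens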
Each line names hits and unclear results; the compound was inactive in the other large screens (follow-up assays come after a bar, where shown). Shown are actives, neighbours in structure and some others; about 1.8% of the full set was active somewhere.

Nc1c(C(=O)NCCCc2ccccc2)c2nc3ccccc3nc2n1Cc1cccs1	RanGTP-Impb inh 66
COc1ccc(-n2nc(C(=O)NCC(=O)N3CCC4(CC3)OCCO4)c3ccccc3c2=O)cc1Cl	none (no result: Hck-Nef inh, Runt-SMMHC FRET, Runt-CBFb FRET)
Nc1cc(Cl)c2nonc2c1[N+](=O)[O-]	none (no result: RanGTP-Impb inh)
COc1ccc(CN2C(=O)NC(=O)/C(=C/c3ccc([N+](=O)[O-])s3)C2=O)cc1	none
O=C1NC(=O)N(CCc2ccc(F)cc2)C(=O)/C1=C/c1ccco1	Hck-Nef inh 167.3 (no result: Runt-CBFb FRET) | Hck-Nef confirm active
CN(C)c1ccc(/C=C2/C(=O)NC(=O)N(Cc3ccco3)C2=O)cc1	none
CCCCn1c(N)c(C(=O)NCc2cccs2)c2nc3ccccc3nc21	RanGTP-Impb inh 68, Runt-SMMHC FRET 76 (no result: Runt-CBFb FRET)
COCCCn1c(N)c(C(=O)NCCC(C)C)c2nc3ccccc3nc21	Hck-Nef inh 50.2, RanGTP-Impb inh 102.9 | Hck-Nef confirm inactive
Cc1ccc(N2C(=O)NC(=O)C3(Cc4ccccc4N4CCCC43)C2=O)cc1 (centres undefined)	RanGTP-Impb inh 20
CCCOC(=O)c1c(N)n(Cc2cccs2)c2nc3ccccc3nc12	RanGTP-Impb inh inconclusive, Runt-SMMHC FRET 108
O=C1NC(=O)N(Cc2ccco2)C(=O)/C1=C/c1ccc(-c2cccc([N+](=O)[O-])c2)o1	Hck-Nef inh 52.4 (no result: RanGTP-Impb inh) | Hck-Nef confirm active
O=C1NC(=S)N(Cc2ccco2)C(=O)/C1=C\c1cccs1	Hck-Nef inh 97 (no result: RanGTP-Impb inh)
CC(=O)c1cn(CC(=O)NCCc2c[nH]c3ccccc23)c2ccccc12	none (no result: Hck-Nef inh, Runt-SMMHC FRET, Runt-CBFb FRET)
O=C1NC(=O)C2(Cc3ccccc3N3CCCC32)C(=O)N1c1ccc(Cl)cc1 (centres undefined)	none (no result: RanGTP-Impb inh)
C=CCN1C(=O)NC(=O)/C(=C\c2ccc(-c3ccccc3[N+](=O)[O-])o2)C1=O	Hck-Nef inh 70.0 | Hck-Nef confirm active
c1ccc(-c2ccc(-c3n(-c4ccccn4)c4ccccc4[n+]3-c3ccccn3)cc2)cc1	none
O=C(Nc1cccc(OC(=O)N2CCCCC2)c1)N1CCCCC1	RanGTP-Impb inh 21 | YIC counter inactive
CCCCCCn1c(N)c(C(=O)NCCN2CCOCC2)c2nc3ccccc3nc21	Hck-Nef inh 64.8, RanGTP-Impb inh 70.5, Runt-SMMHC FRET 62.2 | Hck-Nef confirm inactive
CC1CCCCC1NC(=O)CNC(=S)N1CC2CC(C1)c1cccc(=O)n1C2 (centres undefined)	none (no result: Hck-Nef inh, Runt-SMMHC FRET, Runt-CBFb FRET)
CCN1/C(=C\C=C\C2=[N+](CC)c3ccccc3C2(C)C)C(C)(C)c2ccccc21	RanGTP-Impb inh 26.8 | YIC counter 29.8
COCCCNC(=O)c1c(NC(=O)c2ccccc2)n(Cc2ccccc2)c2nc3ccccc3nc12	RanGTP-Impb inh inconclusive (no result: Runt-SMMHC FRET, Runt-CBFb FRET)
CC1CN(C(=O)CCC(=O)N2CCC3(CC2)OCCO3)c2cc(Cl)ccc2O1 (centres undefined)	none (no result: Hck-Nef inh, Runt-SMMHC FRET, Runt-CBFb FRET)
CCCCNC(=O)c1c(N)n(Cc2ccc3c(c2)OCO3)c2nc3ccccc3nc12	RanGTP-Impb inh 32.3 | YIC counter 3.12
COCCNCCOc1ccc(C(C)(C)c2ccccc2)cc1	none
CC(C)c1ccc(NC(=O)CCNC(=O)N2C[C@H]3C[C@@H](C2)c2cccc(=O)n2C3)cc1	none (no result: Hck-Nef inh, Runt-SMMHC FRET, Runt-CBFb FRET)
CCCCCCC(Cl)(Cn1ccnc1)c1ccccc1 (centres undefined)	none (no result: Hck-Nef inh, Runt-SMMHC FRET, Runt-CBFb FRET)

High-throughput results as filed in PubChem BioAssay.
